Laboratory results reported in ChEMBL document CHEMBL3526066, “In vitro metabolism of 17-(dimethylaminoethylamino)-17-demethoxygeldanamycin in human liver microsomes” (Drug Metab Dispos, 2011).

Legend:
Cytochrome P450 2E1 = Cytochrome P450 2E1 (Homo sapiens, UniProt P05181); test: Drug metabolism assessed as human recombinant CYP2E1-mediated oxidative metabolism at 1 uM by liquid chromatography-tandem mass spectrometry; type: ADME; conditions: recombinant enzyme
Liver microsome [1] = test: Metabolic stability in human liver microsomes at 5 uM by liquid chromatography-tandem mass spectrometry; type: ADME
Procedure, shortened: (§1)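 Pooled human liver microsomes (1 mg/ml) were incubated at 37°C with substrate (5 µM final), 1 mM β-NADPH and 3.3 mM MgCl2 in 0.1 M phosphate buffer, with or without 5 mM reduced GSH. Aliquots were taken from 1 to 120 min and quenched in ice-cold acetonitrile containing internal standard. LC-MS/MS peak-area ratios to internal standard were normalised to the 1-min sample.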

Liver microsome [2] = test: Drug metabolism in human liver microsomes assessed as (4E,6Z,8S,9S,10E,12S,13R,14S,16R)-19-(2-(dimethylamino)ethylamino)-8,13-dihydroxy-14-methoxy-4,10,12,16-tetramethyl-3,20,22-trioxo-2-azabicyclo[16.3.1]docosa-1(21),4,6,10,18-pentaen-9-yl carbamate formation at 1 uM 17-DMAG by liquid chromatography-tandem mass spectrometry in presence of 1 uM ketoconazole CYP3A inhibitor; type: ADME
[3] = Terminal half life in human; type: ADME, organism-based; conditions: in vivo, read-out: beta t1/2 (converted)
[4] = Total clearance in human; type: ADME, organism-based; conditions: in vivo
Cytochrome P450 3A5 = Cytochrome P450 3A5 (Homo sapiens, UniProt P20815); test: Drug metabolism assessed as human recombinant CYP3A5-mediated (4E,6Z,8S,9S,10E,12S,13R,14S,16R)-19-(2-(dimethylamino)ethylamino)-13-hydroxy-8,14-dimethoxy-4,10,12,16-tetramethyl-3,20,22-trioxo-2-azabicyclo[16.3.1]docosa-1(21),4,6,10,18-pentaen-9-yl carbamate formation at 1 uM relative to CYP3A4; type: ADME; conditions: recombinant enzyme
[5] = Drug metabolism in human liver microsomes assessed as stability after 2 hrs relative to control by liquid chromatography-tandem mass spectrometry; type: ADME; conditions: read-out: Stability; procedure, shortened: as §1
Cytochrome P450 2B6 = biological target: T1, Cytochrome P450 2B6 (Homo sapiens, UniProt P20813); test: Drug metabolism assessed as human recombinant CYP2B6-mediated oxidative metabolism at 1 uM by liquid chromatography-tandem mass spectrometry; type: ADME; conditions: recombinant enzyme
T1 sequence (P20813 whole entry): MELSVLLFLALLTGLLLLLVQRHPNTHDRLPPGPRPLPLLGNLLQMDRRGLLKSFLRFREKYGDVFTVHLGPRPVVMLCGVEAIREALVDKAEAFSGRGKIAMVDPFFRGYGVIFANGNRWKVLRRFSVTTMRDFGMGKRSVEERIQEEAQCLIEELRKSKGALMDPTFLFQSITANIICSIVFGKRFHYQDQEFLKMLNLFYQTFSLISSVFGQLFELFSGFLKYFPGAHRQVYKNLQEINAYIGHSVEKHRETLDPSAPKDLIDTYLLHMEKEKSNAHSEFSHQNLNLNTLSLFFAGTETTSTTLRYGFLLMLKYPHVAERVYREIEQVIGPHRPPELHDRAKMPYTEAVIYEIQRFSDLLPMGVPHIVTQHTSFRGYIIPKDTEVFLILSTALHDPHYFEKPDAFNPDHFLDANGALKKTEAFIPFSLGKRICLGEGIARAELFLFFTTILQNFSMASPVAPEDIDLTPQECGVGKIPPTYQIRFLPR

Cytochrome P450 2C9 = Cytochrome P450 2C9 (Homo sapiens, UniProt P11712); test: Drug metabolism assessed as human recombinant CYP2C9-mediated oxidative metabolism at 1 uM by liquid chromatography-tandem mass spectrometry; type: ADME; conditions: recombinant enzyme
Liver microsome [6] = test: Drug metabolism in human liver microsomes assessed as (4E,6Z,8S,9S,10E,12S,13R,14S,16R)-19-(2-(dimethylamino)ethylamino)-13-hydroxy-10-(hydroxymethyl)-8,14-dimethoxy-4,12,16-trimethyl-3,20,22-trioxo-2-azabicyclo[16.3.1]docosa-1(21),4,6,10,18-pentaen-9-yl carbamate formation at 37 degC in presence of reduced GSH by liquid chromatography-tandem mass spectrometry; type: ADME; conditions: read-out: Km(app)
Liver microsome [7] = test: Drug metabolism in human liver microsomes assessed as (4E,6Z,8S,9S,10E,12S,13R,14S,16R)-19-(2-(dimethylamino)ethylamino)-13,14-dihydroxy-8-methoxy-4,10,12,16-tetramethyl-3,20,22-trioxo-2-azabicyclo[16.3.1]docosa-1(21),4,6,10,18-pentaen-9-yl carbamate formation at 37 degC in presence of reduced GSH by liquid chromatography-tandem mass spectrometry; type: ADME; conditions: read-out: Km(app)
Liver microsome [8] = test: Drug level in human liver microsomes treated with 1 uM 17-DMAG by liquid chromatography-tandem mass spectrometry in presence of 1 uM quercetin CYP2C8 inhibitor; type: ADME
Procedure, shortened: (§2)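 Pooled HLMs in 0.1 M phosphate buffer pH 7.4 with 1 mM β-NADPH, 3.3 mM MgCl2 and the selective inhibitor were preincubated 3 min at 37°C in a shaking water bath. 17-DMAG (1 µM final) was then added and incubated 20 min at 37°C, with parallel no-inhibitor controls. M1, M2, M3, M4 and M6 were quantified by LC-MS/MS MRM. Inhibition was taken as the ratio of metabolite formed with versus without inhibitor.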

Cytochrome P450 3A4 = Cytochrome P450 3A4 (Homo sapiens, UniProt P08684); test: Drug level assessed as human recombinant CYP3A4-mediated oxidative metabolism treated with 1 uM 17-DMAG after 30 mins by liquid chromatography-tandem mass spectrometry; type: ADME; conditions: recombinant enzyme, 0.5 h
Procedure, shortened: (§3)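 Recombinant human P450 (E. coli-expressed, coexpressed with cytochrome b5), 20 pmol per 200 µl incubation with 0.2 mg reduced β-NADPH and 3.3 mM MgCl2 in 0.1 M phosphate buffer pH 7.4. Preincubated at 37°C in a shaking water bath, then 1 µM 17-DMAG added. E. coli control microsomes lacking P450 cDNA served as negative control. Metabolite (M1–M4, M6) formation rates were read by LC-MS/MS MRM and expressed as percent of the CYP3A4 rate.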

Liver microsome [9] = test: Retention time in human liver microsomes treated with 10 uM […] after 2 hrs by liquid chromatography-tandem mass spectrometry; type: ADME
Procedure, shortened: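 17-DMAG (10 µM initial) was incubated with HLMs (1 mg/ml) in 0.1 M phosphate buffer with 3.3 mM MgCl2 and 1 mM β-NADPH at 37°C for 2 h alongside negative controls, then quenched with ice-cold acetonitrile. Samples were run on a C18 column with a 0.1% formic acid/ammonium formate–acetonitrile gradient (10–90% B in 10 min) using MS full scan, MRM, EPI and MS3 scans.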

Cytochrome P450 2C19 = Cytochrome P450 2C19 (Homo sapiens, UniProt P33261); test: Drug level assessed as human recombinant CYP2C19-mediated oxidative metabolism treated with 1 uM 17-DMAG relative to CYP3A4; type: ADME; conditions: recombinant enzyme; procedure, shortened: as §3
Liver microsome [10] = test: Drug level in human liver microsomes treated with 1 uM 17-DMAG by liquid chromatography-tandem mass spectrometry in presence of 10 uM ticlopidine CYP2B6 inhibitor; type: ADME; procedure, shortened: as §2
Cytochrome P450 1A2 = biological target: T2, Cytochrome P450 1A2 (Homo sapiens, UniProt P05177); test: Drug level assessed as human recombinant CYP1A2-mediated oxidative metabolism treated with 1 uM 17-DMAG relative to CYP3A4; type: ADME; conditions: recombinant enzyme; procedure, shortened: as §3
T2 sequence (P05177 whole entry): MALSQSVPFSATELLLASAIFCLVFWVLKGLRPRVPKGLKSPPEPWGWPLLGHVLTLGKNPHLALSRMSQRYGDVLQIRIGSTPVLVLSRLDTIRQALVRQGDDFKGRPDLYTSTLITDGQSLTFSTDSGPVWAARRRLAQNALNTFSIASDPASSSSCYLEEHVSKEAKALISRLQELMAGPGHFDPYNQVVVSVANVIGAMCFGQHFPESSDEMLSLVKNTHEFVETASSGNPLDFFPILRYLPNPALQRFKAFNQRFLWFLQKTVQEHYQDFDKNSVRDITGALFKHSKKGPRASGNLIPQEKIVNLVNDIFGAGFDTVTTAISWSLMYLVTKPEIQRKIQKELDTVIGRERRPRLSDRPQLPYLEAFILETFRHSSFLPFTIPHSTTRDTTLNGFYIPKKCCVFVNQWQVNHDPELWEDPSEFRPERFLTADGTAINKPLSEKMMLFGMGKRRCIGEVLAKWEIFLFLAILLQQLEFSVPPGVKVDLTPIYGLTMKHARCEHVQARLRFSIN

Liver microsome [11] = test: Drug level in human liver microsomes treated with 1 uM 17-DMAGby liquid chromatography-tandem mass spectrometry in presence of 1 uM sulfaphenazole CYP2C9 inhibitor; type: ADME; procedure, shortened: as §2
Cytochrome P450 2C8 = biological target: T3, Cytochrome P450 2C8 (Homo sapiens, UniProt P10632); test: Drug level assessed as human recombinant CYP2C8-mediated oxidative metabolism treated with 1 uM 17-DMAG relative to CYP3A4; type: ADME; conditions: recombinant enzyme; procedure, shortened: as §3
T3 sequence (P10632 whole entry): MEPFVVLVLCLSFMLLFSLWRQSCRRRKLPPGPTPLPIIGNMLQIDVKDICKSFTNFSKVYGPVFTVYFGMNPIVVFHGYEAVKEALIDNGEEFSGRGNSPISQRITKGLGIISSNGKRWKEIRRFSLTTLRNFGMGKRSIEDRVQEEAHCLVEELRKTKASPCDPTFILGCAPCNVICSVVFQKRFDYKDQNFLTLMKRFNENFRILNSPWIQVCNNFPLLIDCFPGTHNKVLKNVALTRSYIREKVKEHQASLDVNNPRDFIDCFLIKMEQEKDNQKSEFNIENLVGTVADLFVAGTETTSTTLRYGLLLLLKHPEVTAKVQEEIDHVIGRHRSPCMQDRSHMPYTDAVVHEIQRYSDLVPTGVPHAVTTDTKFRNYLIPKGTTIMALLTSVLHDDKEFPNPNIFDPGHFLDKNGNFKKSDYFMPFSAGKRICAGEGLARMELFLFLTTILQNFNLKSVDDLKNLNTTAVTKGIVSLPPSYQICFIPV

Liver microsome [12] = test: Drug level in human liver microsomes treated with 1 uM 17-DMAG by liquid chromatography-tandem mass spectrometry in presence of 10 uM alpha-naphthoflavone CYP1A2 inhibitor; type: ADME; procedure, shortened: as §2
Liver microsome [13] = test: Drug level in human liver microsomes treated with 1 uM 17-DMAG by liquid chromatography-tandem mass spectrometry in presence of 1 uM quinidine CYP2D6 inhibitor; type: ADME; procedure, shortened: as §2
Cytochrome P450 2A6 = biological target: T4, Cytochrome P450 2A6 (Homo sapiens, UniProt P11509); test: Drug level assessed as human recombinant CYP2A6-mediated oxidative metabolism treated with 1 uM 17-DMAG relative to CYP3A4; type: ADME; conditions: recombinant enzyme; procedure, shortened: as §3
T4 sequence (P11509 whole entry): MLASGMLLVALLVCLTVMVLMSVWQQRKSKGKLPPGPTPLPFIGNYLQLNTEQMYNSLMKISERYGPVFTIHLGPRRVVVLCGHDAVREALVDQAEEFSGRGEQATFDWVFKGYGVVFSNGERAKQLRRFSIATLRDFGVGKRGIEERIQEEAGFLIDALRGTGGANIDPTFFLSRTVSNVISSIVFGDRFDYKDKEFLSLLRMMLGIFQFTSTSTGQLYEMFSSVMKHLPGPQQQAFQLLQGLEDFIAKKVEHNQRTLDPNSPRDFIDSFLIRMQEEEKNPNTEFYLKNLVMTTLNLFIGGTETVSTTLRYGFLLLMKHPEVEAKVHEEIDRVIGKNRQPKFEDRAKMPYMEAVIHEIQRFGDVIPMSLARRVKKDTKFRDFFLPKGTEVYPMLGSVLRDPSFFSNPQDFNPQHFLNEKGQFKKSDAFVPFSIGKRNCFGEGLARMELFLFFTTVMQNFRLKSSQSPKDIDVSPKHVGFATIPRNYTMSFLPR

Liver microsome [14] = test: Drug level in human liver microsomes treated with 1 uM 17-DMAG by liquid chromatography-tandem mass spectrometry in presence of 10 uM diethyldithiocarbamate CYP2E1 inhibitor; type: ADME; procedure, shortened: as §2
Liver microsome [15] = test: Drug level in human liver microsomes treated with 1 uM 17-DMAG by liquid chromatography-tandem mass spectrometry in presence of 1 uM tranylcypromine CYP2A6 inhibitor; type: ADME; procedure, shortened: as §2
Cytochrome P450 2D6 = Cytochrome P450 2D6 (Homo sapiens, UniProt P10635); test: Drug level assessed as human recombinant CYP2D6-mediated oxidative metabolism treated with 1 uM 17-DMAG relative to CYP3A4; type: ADME; conditions: recombinant enzyme; procedure, shortened: as §3
Chain of Cytochrome P450 2D6 (P10635 whole entry): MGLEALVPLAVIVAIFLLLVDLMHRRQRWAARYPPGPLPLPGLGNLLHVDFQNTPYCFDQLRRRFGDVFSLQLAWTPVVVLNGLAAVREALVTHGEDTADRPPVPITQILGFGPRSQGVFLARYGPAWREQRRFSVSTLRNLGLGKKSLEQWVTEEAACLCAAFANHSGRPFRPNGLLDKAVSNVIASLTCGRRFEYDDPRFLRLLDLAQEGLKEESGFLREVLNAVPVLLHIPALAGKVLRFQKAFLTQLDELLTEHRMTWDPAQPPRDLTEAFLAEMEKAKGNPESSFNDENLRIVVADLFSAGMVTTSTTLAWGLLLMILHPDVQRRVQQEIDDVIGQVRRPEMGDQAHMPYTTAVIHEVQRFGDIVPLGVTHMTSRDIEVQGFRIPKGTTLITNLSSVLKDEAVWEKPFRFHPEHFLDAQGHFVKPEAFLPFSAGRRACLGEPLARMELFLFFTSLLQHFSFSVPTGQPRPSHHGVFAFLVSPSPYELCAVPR

Chain of Cytochrome P450 2E1 (P05181 whole entry): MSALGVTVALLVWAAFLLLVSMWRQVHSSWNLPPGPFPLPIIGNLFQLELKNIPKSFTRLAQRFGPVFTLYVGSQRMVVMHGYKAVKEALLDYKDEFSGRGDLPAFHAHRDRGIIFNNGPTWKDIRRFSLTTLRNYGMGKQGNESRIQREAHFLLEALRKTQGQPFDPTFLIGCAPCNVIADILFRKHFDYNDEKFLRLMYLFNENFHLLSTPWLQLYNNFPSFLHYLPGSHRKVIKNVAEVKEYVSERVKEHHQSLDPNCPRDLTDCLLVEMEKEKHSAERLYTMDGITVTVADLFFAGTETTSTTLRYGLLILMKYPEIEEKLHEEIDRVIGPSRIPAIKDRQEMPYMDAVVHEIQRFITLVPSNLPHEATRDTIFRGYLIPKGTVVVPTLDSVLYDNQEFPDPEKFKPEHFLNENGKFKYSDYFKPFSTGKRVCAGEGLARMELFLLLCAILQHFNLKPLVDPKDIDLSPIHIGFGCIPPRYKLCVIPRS
Chain of Cytochrome P450 2C19 (P33261 whole entry): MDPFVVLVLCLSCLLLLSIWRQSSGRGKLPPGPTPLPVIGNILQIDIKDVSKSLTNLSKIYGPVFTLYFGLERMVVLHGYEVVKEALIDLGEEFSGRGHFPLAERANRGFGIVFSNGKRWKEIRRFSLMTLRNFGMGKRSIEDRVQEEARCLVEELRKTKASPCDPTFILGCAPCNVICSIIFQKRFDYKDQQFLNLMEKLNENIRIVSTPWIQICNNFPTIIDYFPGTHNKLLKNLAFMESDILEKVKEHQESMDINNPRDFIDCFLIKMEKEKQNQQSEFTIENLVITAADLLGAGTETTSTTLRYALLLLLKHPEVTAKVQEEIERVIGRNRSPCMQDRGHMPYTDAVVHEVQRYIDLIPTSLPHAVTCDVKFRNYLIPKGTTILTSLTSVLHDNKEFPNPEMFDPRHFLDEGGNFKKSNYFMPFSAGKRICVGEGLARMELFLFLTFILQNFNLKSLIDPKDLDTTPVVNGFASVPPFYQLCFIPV
Chain of Cytochrome P450 3A4 (P08684 whole entry): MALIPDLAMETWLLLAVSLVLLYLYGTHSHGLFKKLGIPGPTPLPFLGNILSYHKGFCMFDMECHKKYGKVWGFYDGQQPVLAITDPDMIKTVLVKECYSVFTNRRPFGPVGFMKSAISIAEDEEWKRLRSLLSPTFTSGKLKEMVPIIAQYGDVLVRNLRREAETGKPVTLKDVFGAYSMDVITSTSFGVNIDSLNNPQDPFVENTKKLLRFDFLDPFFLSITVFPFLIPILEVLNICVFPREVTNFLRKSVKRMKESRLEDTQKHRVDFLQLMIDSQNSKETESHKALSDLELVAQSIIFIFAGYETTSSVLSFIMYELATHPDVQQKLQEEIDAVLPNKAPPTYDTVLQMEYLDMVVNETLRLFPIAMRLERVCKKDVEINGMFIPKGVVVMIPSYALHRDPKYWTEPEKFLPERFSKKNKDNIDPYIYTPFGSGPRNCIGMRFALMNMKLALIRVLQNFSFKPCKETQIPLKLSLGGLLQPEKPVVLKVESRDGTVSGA
Chain of Cytochrome P450 3A5 (P20815 whole entry): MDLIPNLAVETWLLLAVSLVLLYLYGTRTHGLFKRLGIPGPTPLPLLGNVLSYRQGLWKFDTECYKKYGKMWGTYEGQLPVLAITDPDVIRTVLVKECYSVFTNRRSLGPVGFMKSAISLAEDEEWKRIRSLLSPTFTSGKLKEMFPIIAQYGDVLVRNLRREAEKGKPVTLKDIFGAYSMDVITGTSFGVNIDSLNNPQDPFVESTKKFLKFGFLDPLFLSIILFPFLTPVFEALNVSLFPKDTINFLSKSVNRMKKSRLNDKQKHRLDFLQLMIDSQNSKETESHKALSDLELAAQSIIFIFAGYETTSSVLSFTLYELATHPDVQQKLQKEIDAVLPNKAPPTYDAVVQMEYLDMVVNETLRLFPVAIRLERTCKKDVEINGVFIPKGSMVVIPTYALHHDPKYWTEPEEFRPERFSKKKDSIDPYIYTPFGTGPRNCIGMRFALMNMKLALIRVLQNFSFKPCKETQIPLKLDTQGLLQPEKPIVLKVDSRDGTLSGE
Chain of Cytochrome P450 2C9 (P11712 whole entry): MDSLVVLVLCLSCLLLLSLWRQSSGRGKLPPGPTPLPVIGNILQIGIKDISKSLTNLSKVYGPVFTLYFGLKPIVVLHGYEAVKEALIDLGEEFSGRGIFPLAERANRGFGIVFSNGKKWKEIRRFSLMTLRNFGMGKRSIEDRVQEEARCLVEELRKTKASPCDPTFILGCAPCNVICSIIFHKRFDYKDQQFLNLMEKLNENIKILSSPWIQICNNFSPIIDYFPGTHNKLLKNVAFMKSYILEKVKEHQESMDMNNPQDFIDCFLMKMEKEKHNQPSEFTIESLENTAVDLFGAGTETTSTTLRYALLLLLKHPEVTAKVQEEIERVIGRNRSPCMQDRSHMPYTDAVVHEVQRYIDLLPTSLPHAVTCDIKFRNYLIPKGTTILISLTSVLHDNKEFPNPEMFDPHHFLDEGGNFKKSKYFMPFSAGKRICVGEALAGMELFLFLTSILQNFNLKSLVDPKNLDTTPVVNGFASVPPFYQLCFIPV

With `CO[C@H]1/C=C\C=C(/C)C(=O)NC2=CC(=O)C(NCCN(C)C)=C(C[C@@H](C)C[C@H](OC)[C@H](O)[C@@H](C)/C=C(\C)[C@@H]1OC(N)=O)C2=O` (stereo in doubt) [ALVESPIMYCIN] the Drug metabolism (Cytochrome P450 2E1) was “metabolite_not_detected”, the Stability (Liver microsome [1]) was “Stable” and the Drug metabolism (Liver microsome [2]) was “metabolite_not_detected”. For the same compound, the half-life [3] was 16 h, the clearance [4] was 123 mL/min and the Drug metabolism (Cytochrome P450 3A5) was “metabolite_not_detected”. The remaining at 2 h [5] was 24%, the Drug metabolism (Cytochrome P450 2B6) was “metabolite_not_detected” and the Drug metabolism (Cytochrome P450 2C9) was “metabolite_not_detected”. For the same compound, the Km (Liver microsome [6]) was 6.61 µM and the Km (Liver microsome [7]) was 7.83 µM.
In the case of `CO[C@H]1/C=C\C=C(/C)C(=O)NC2=CC(=O)C(NC(O)CN(C)C)=C(C[C@@H](CO)C[C@H](OC)[C@H](O)[C@@H](CO)/C=C(\C)[C@@H]1OC(N)=O)C2=O` (stereo not given in full), the Drug metabolism (Liver microsome [8]) is reported as “metabolite_detected”, the Drug metabolism (Cytochrome P450 3A4) is reported as “metabolite_detected” and the Retention_time (Liver microsome [9]) is reported as 6.8 min. For the same compound, the Drug metabolism (Cytochrome P450 2C19) was “metabolite_detected”, the Drug metabolism (Liver microsome [10]) was “metabolite_detected” and the Drug metabolism (Cytochrome P450 1A2) was “metabolite_detected”. For the same compound, the Drug metabolism (Liver microsome [11]) was “metabolite_detected”, the Drug metabolism (Cytochrome P450 2C8) was “metabolite_detected” and the Drug metabolism (Liver microsome [12]) was “metabolite_detected”. The Drug metabolism (Liver microsome [13]) was “metabolite_detected”, the Drug metabolism (Cytochrome P450 2A6) was “metabolite_detected” and the Drug metabolism (Liver microsome [14]) was “metabolite_detected”. For the same compound, the Drug metabolism (Liver microsome [15]) was “metabolite_detected” and the Drug metabolism (Cytochrome P450 2D6) was “metabolite_detected”.
